Assay results taken from ChEMBL document CHEMBL5705892, “MK-2206, an allosteric Akt inhibitor, enhances antitumor efficacy by standard chemotherapeutic agents or molecular targeted drugs in vitro and in vivo” (Mol Cancer Ther, 2010).
Calls of active or inactive are those of the source. The calls are words filed in the database; no cut-off is given here.

Key:
[1] = target: RAC-alpha serine/threonine-protein kinase (Homo sapiens) (UniProt P31749); test: Induction of AKT phosphorylation at S473 residue in human NCI-H1703 cells at 0.7 nmol/L measured after 8 hrs by MSD assay; type: cell-based; details: filed as activator
Chain of RAC-alpha serine/threonine-protein kinase (Homo sapiens) (P31749 whole entry): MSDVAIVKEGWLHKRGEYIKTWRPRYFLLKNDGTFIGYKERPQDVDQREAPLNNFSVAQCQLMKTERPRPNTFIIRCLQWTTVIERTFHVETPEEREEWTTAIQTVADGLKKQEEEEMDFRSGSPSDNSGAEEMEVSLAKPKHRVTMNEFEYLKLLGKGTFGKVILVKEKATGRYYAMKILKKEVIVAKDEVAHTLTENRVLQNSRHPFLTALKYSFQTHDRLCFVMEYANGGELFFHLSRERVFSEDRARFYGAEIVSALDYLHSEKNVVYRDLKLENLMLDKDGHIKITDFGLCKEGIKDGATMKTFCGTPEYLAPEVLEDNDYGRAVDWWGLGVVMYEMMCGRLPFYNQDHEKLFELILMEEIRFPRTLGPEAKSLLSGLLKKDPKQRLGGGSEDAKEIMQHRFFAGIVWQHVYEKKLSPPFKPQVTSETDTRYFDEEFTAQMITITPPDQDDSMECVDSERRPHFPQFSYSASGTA
How it was run: (§1)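 Lung cancer cells were seeded at 5 × 10⁴ per well, and carboplatin or gemcitabine was added 24 h after plating. Phospho-Akt induction was then measured.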

[2] = Toxicity in human NCI-H460 cells xenografted CD1 nude mouse assessed as body weight loss at 100 mg/kg, iv administered once a week for 2 weeks measured during compound dosing relative to control; type: organism-based; details: in vivo, 336 h
How it was run: (§2)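 Mice with s.c. NCI-H460 xenografts (50% Matrigel/50% PBS, left flank), randomized at mean 0.2 cm³, n=5/group, treatment started 8 d after implant. Gemcitabine 100 mg/kg i.v. in saline on days 0 and 7; vehicle-only controls. Body weight and physical signs monitored throughout.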

[3] = target: RAC-alpha serine/threonine-protein kinase (Homo sapiens) (UniProt P31749); test: Induction of AKT phosphorylation at S473 residue in human NCI-H661 cells at 10 nmol/L measured after 8 hrs by MSD assay; type: cell-based; details: filed as activator; how it was run: as §1
[4] = Toxicity in human NCI-H460 cells xenografted CD1 nude mouse assessed as body weight loss at 100 mg/kg, iv administered once a week for 2 weeks measured on day 14 to 16; type: organism-based; details: in vivo, 336 h, time 14-16 day; how it was run: as §2
[5] = target: RAC-alpha serine/threonine-protein kinase (Homo sapiens) (UniProt P31749); test: Induction of AKT phosphorylation at S473 residue in human NCI-H460 cells at 5 nmol/L measured after 8 hrs by MSD assay; type: cell-based; details: filed as activator; how it was run: as §1
[6] = target: RAC-alpha serine/threonine-protein kinase (Homo sapiens) (UniProt P31749); test: Induction of AKT phosphorylation at S473 residue in human NCI-H441cells at 5 nmol/L measured after 4 to 24 hrs by MSD assay; type: cell-based; details: NCI-H441, time 4-24 hrs; how it was run: as §1
[7] = target: RAC-alpha serine/threonine-protein kinase (Homo sapiens) (UniProt P31749); test: Induction of AKT phosphorylation at S473 residue in human NCI-H1993 cells at 28 nmol/L measured after 8 hrs by MSD assay; type: cell-based; details: filed as activator; how it was run: as §1
[8] = target: RAC-alpha serine/threonine-protein kinase (Homo sapiens) (UniProt P31749); test: Induction of AKT phosphorylation at S473 residue in human UMC-11 cells at 10 umol/L measured after 4 to 24 hrs by MSD assay; type: cell-based; details: dose 10.0 µmol/L, time 4-24 hrs
[9] = Toxicity in human PC-3 cells xenografted CD1 nude mouse assessed as body weight loss at 5 mg/kg, iv measured on day 15 relative to control; type: organism-based; details: in vivo, 360 h, time 15 day
How it was run: (§3)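 Male CD1-nude mice with s.c. PC-3 tumours (50% Matrigel/50% PBS, left flank), randomized at mean 0.2 cm³, n=5/group, treated from 25 d post-implant. Body weight monitored versus vehicle-only controls.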

[10] = Toxicity in human PC-3 cells xenografted CD1 nude mouse assessed as body weight loss at 5 mg/kg, iv relative to control; type: organism-based; details: in vivo; how it was run: as §3
[11] = system: PC-3; test: Antitumor activity against human PC-3 cells xenografted in CD1 nude mouse assessed as reduction in tumor volume at 5 mg/kg, iv by caliper method; type: functional, organism-based
How it was run: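 Male CD1-nude mice received s.c. PC-3 cells and were treated from day 25 after implant, at 0.2 cm³, n = 5. Docetaxel (0.73% ethanol in saline) was given at 5 mg/kg i.v. on day 0. MK-2206 (30% Captisol) was given at 120 mg/kg po on days 1, 3, 5, 8, 10, 12. Caliper volume twice weekly.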

[12] = system: MDA-MB-468; test: Antiproliferative activity against human MDA-MB-468 cells assessed as reduction in cell proliferation measured after 72 hrs by celltiter-glo assay; type: functional, cell-based; details: MDA-MB-468, 72 h
How it was run: (§4)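 Cells in RPMI 1640 with 10% heat-inactivated FBS at 37°C and 5% CO₂ were seeded at 2 to 3 × 10³ per well. […] Growth was read as cellular ATP by CellTiter-Glo.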

[13] = system: HCC70; test: Induction of apoptosis in human HCC70 cells assessed as increase in caspase-3/7 activity at 10 umol/L measured after 48 hrs by caspase-glo 3/7 assay relative to control; type: functional; details: dose 10 µmol/L
How it was run: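 HCC70 breast cells were treated for 48 h with MK-2206 (0, 0.03, 0.3, 3 µmol/L), with or without lapatinib (0, 1, 3, 5, 10 µmol/L). Caspase-3/7 activity was read by Caspase-Glo 3/7 luminescence and expressed as fold induction over DMSO-treated control. The experiment was run twice.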

[14] = system: SK-BR-3; test: Antiproliferative activity against human SK-BR-3 cells assessed as reduction in cell proliferation measured after 72 hrs by celltiter-glo assay; type: functional, cell-based; details: SK-BR-3, 72 h; how it was run: as §4
[15] = target: RAC-alpha serine/threonine-protein kinase (Homo sapiens) (UniProt P31749); test: Inhibition of AKT phosphorylation at S473 residue in human HCC70 cells at 10 umol/L measured up to 24 hrs by Western blot analysis; type: cell-based; details: dose 10.0 µmol/L
How it was run: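 HCC70 cells at ~70% confluence were exposed to 10 µmol/L lapatinib, 1 µmol/L MK-2206, or both, for 0, 3, 6, 12 or 24 h. Lysates were prepared in Triton X-100/Tris buffer (pH 7.5) with protease and phosphatase inhibitors. Immunoblots after SDS-PAGE and nitrocellulose transfer were probed for pAkt and pS6.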

[16] = system: HCC70; test: Antiproliferative activity against human HCC70 cells assessed as reduction in cell proliferation measured after 72 hrs by celltiter-glo assay; type: functional, cell-based; details: HCC70, 72 h; how it was run: as §4
[17] = system: HCC1954; test: Antiproliferative activity against human HCC1954 cells assessed as reduction in cell proliferation measured after 72 hrs by celltiter-glo assay; type: functional, cell-based; details: HCC1954, 72 h; how it was run: as §4
[18] = system: SK-OV-3; test: Antitumor activity against human SK-OV-3 cells xenografted in CB17/icr SCID mouse assessed as tumor growth inhibition at 100 mg/kg, po administered 5 days per week for 2 weeks and measured twice a week during compound dosing by caliper method; type: functional, organism-based
How it was run: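 SK-OV-3 cells were implanted s.c. into female C.B-17/ICR-scid mice, which were randomized at 0.13 cm³, n = 5. Lapatinib (water) was given at 100 mg/kg po on days 0–4 and 7–11. MK-2206 (30% Captisol) was given at 60 or 120 mg/kg po on days 0, 2, 4, 7, 9, 11. Tumor volume by calipers twice weekly.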

[19] = system: SK-OV-3; test: Antiproliferative activity against human SK-OV-3 cells assessed as reduction in cell proliferation measured after 72 hrs by celltiter-glo assay; type: functional, cell-based; details: SK-OV-3, 72 h; how it was run: as §4
[20] = system: NCI-N87; test: Antiproliferative activity against human NCI-N87 cells assessed as reduction in cell proliferation measured after 72 hrs by celltiter-glo assay; type: functional, cell-based; details: NCI-N87, 72 h; how it was run: as §4
[21] = system: Mus musculus; test: In vivo inhibition of EGFR in human NCI-H292 cells xenografted mouse assessed as reduction in AKT phosphorylation at S473 residue at 50 mg/kg, po administered as single dose measured after 14 hrs by Western blot analysis; type: functional, organism-based
[22] = system: NCI-H23; test: Antiproliferative activity against human NCI-H23 cells assessed as reduction in cell proliferation measured after 72 hrs by celltiter-glo assay; type: functional, cell-based; details: NCI-H23, 72 h; how it was run: as §4
[23] = system: NCI-H358; test: Antiproliferative activity against human NCI-H358 cells assessed as reduction in cell proliferation measured after 72 hrs by celltiter-glo assay; type: functional, cell-based; details: NCI-H358, 72 h; how it was run: as §4
[24] = system: NCI-H1299; test: Antiproliferative activity against human NCI-H1299 cells assessed as reduction in cell proliferation measured after 72 hrs by celltiter-glo assay; type: functional, cell-based; details: NCI-H1299, 72 h; how it was run: as §4
[25] = system: A-431; test: Antiproliferative activity against human A-431 cells assessed as reduction in cell proliferation measured after 72 hrs by celltiter-glo assay; type: functional, cell-based; details: A-431, 72 h; how it was run: as §4
[26] = system: NCI-H292; test: Antiproliferative activity against human NCI-H292 cells assessed as reduction in cell proliferation measured after 72 hrs by celltiter-glo assay; type: functional, cell-based; details: NCI-H292, 72 h; how it was run: as §4
[27] = system: NCI-H292; test: Induction of apoptosis in human NCI-H292 cells assessed as increase in caspase-3/7 activity up to 20 umol/L measured after 48 hrs by caspase-glo 3/7 assay; type: functional, cell-based; details: dose <= 20.0 µmol/L
How it was run: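 Caspase-3/7 activity was measured by Caspase-Glo 3/7 and expressed as fold over DMSO vehicle control. The experiment was done twice.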

[28] = system: Calu-6; test: Antiproliferative activity against human Calu-6 cells assessed as reduction in cell proliferation measured after 72 hrs by celltiter-glo assay; type: functional, cell-based; details: Calu-6, 72 h; how it was run: as §4
[29] = system: HCC827; test: Antiproliferative activity against human HCC827 cells assessed as reduction in cell proliferation measured after 72 hrs by celltiter-glo assay; type: functional, cell-based; details: HCC827, 72 h; how it was run: as §4
[30] = Toxicity in human NCI-H292 cells xenografted CD-1 mouse assessed as death at 50 mg/kg, po administered once daily for 5 days per week for 2 weeks and measured during compound dosing; type: organism-based; details: in vivo, 336 h
How it was run: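 NCI-H292 cells in 50% Matrigel/PBS injected s.c. into flank of female CD1-nude mice; dosing began after 2 wk at mean tumour 0.2 cm³, n = 5/group. […] Body weight and signs monitored; treatment ended day 16.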

[31] = system: Mus musculus; test: In vivo inhibition of EGFR in human NCI-H292 cells xenografted mouse assessed as reduction in ERK phosphorylation at T202/Y204 residues at 50 mg/kg, po administered as single dose measured after 14 hrs by Western blot analysis; type: functional, organism-based
[32] = system: NCI-H292; test: Antitumor activity against human NCI-H292 cells xenografted in CD-1 mouse assessed as tumor growth suppression at 50 mg/kg, po administered once daily for 5 days per week for 2 weeks and measured twice a week during compound dosing by caliper method; type: functional, organism-based
How it was run: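 Female CD1-nude mice carried s.c. NCI-H292 cells in Matrigel/PBS and were randomized at 0.2 cm³, n = 5. […] MK-2206 (30% Captisol) was given 2 h later at 120 mg/kg po on days 0, 2, 4, 7, 9, 11, or at 360 mg/kg on days 0 and 7. Control received vehicle. Caliper volume twice weekly.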

## Nc1ccn([C@@H]2O[C@H](CO)[C@@H](O)C2(F)F)c(=O)n1 [GEMCITABINE]
[1]
  Activity: Active
[2]
  Activity: 7%
[3]
  Activity: Active
[4]
  Activity: Non-Toxic
[5]
  Activity: Active
[6]
  Activity: inactive
[7]
  Activity: Active
[8]
  Activity: inactive

## CC(=O)O[C@@]12CO[C@@H]1C[C@H](O)[C@@]1(C)C(=O)[C@H](O)C3=C(C)[C@@H](OC(=O)[C@H](O)[C@@H](NC(=O)OC(C)(C)C)c4ccccc4)C[C@@](O)([C@@H](OC(=O)c4ccccc4)[C@H]21)C3(C)C [DOCETAXEL ANHYDROUS]
[9]
  Activity: Non-Toxic
[10]
  Activity: 4%
[11]
  Activity: Active

## CS(=O)(=O)CCNCc1ccc(-c2ccc3ncnc(Nc4ccc(OCc5cccc(F)c5)c(Cl)c4)c3c2)o1 [LAPATINIB]
[12]
  IC50: 4.5 µM
[13]
  fold change (FC): ~2
[14]
  IC50: 0.03 µM
[15]
  inhibition: inactive
[16]
  IC50: 3.2 µM
[17]
  IC50: 5.5 µM
[18]
  TGI: Active
[19]
  IC50: > 10 µM
[20]
  IC50: 0.04 µM

## C#Cc1cccc(Nc2ncnc3cc(OCCOC)c(OCCOC)cc23)c1 [ERLOTINIB]
[21]
  inhibition: inactive
[22]
  IC50: 10.6 µM
[23]
  IC50: 4.4 µM
[24]
  IC50: 21.1 µM
[25]
  IC50: 1.9 µM
[26]
  IC50: 0.5 µM
[27]
  Activity: inactive
[28]
  IC50: 35.6 µM
[29]
  IC50: 0.02 µM
[30]
  Activity: Non-Toxic
[31]
  inhibition: Active
[32]
  Activity: Active
